Drawing on ChEMBL document CHEMBL1140872, “Discovery of a potent and selective inhibitor for human carbonyl reductase 1 from propionate scanning applied to the macrolide zearalenone” (Bioorg Med Chem, 2009), this text covers Activity, IC50 and Ki for 5 molecules.

The structures appear in SMILES notation.

Assay [1] concerns the target T1, Carbonyl reductase [NADPH] 1 (Homo sapiens) (UniProt P16152).
T1 sequence (whole entry): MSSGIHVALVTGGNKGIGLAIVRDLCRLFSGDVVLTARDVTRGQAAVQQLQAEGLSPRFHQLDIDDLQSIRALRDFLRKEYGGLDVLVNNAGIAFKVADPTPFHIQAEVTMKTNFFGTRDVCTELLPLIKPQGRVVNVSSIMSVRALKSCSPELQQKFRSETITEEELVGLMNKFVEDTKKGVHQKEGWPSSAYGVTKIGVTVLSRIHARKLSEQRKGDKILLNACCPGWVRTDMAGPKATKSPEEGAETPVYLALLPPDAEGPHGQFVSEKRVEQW
As to the kind of experiment: Binding affinity to human recombinant carbonyl reductase 1 expressed in Escherichia coli assessed as NADPH oxidation at 200 uM relative to isatin. The procedure, abridged:
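Substrate test used 200 nM purified CBR1 and 200 µM NADPH, injected onto compound at 200 µM in 50 mM sodium phosphate pH 6.8 with 1 mM MgCl2. NADPH oxidation was read as the fluorescence decrease at 460 nm (excitation 355 nm). Rate came from linear regression after normalizing to the fluorescence rise on injection. Run in triplicate and expressed as % of the isatin rate.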

Assay [2] concerns the target T2, Carbonyl reductase [NADPH] 1 (Homo sapiens, UniProt P16152).
T2 sequence (P16152 whole entry): T1 sequence (whole entry)
As to the kind of experiment: Binding affinity to human recombinant carbonyl reductase 1 expressed in Escherichia coli assessed as NADPH oxidation using isatin as substrate. The procedure, abridged: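 Purified recombinant CBR1 (200 nM) and NADPH were added to compound in 50 mM sodium phosphate, pH 6.8, 1 mM MgCl2. NADPH oxidation was followed as the fluorescence decrease at 460 nm (excitation 355 nm). Rates came from linear regression after normalising to the fluorescence rise at injection. Compounds were titrated at two isatin levels, with no-protein background subtracted. Sigmoidal fit gave IC50, then Ki from the isatin concentration.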

`C[C@H]1CCCC(=O)CCC/C=C/c2cc(O)cc(O)c2C(=O)O1`: in assay [1], the Activity stood at 5.7%.
As to `COc1cc(O)c2c(c1)/C=C/CC[C@H](C)C(=O)CCC[C@H](C)OC2=O`, the Activity in assay [1] was 1.5%.
`COc1cc2c(c(OC)c1)C(=O)O[C@@H](C)CCCC(=O)[C@@H](C)CC/C=C/2`: in assay [1], the Activity is 31.3%.
As to `C[C@@H]1C[C@H]2O[C@@H]2/C=C\C=C\C(=O)Cc2c(Cl)c(O)cc(O)c2C(=O)O1` [RADICICOL], in assay [2], the IC50 – broadly, the concentration at which inhibition is half-maximal – came out at 3270 nM and the inhibitory constant (Ki) (usually the equilibrium dissociation constant of an inhibitor or competing ligand from its target) is 520 nM.
Take `C[C@H]1CCCC(=O)[C@@H](C)CC/C=C/c2cc(O)cc(O)c2C(=O)O1`: in assay [2], the half-maximal inhibitory concentration (IC50) is 210 nM and the Ki worked out at 40 nM.
